This is a sample that favours compounds with a hit; in the whole collection about 0.55% have one here.
OXTR agonist: human OXTR agonism. 320,000 tested, 0.32% active. P30559. CHO-OTR cells, Fluo-8 calcium fluorescence; normalized: DMSO 0%, oxytocin 100%. activation, % at 3 µM. AID 2435;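 active = activation above the mean of all tested compounds plus 3 SD, cutoff set per screening run, cut at about 20% in these data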;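 note: peak over basal fluorescence ratio from a 100 s FLIPR kinetic read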
Target sequence (P30559 whole entry, looked up): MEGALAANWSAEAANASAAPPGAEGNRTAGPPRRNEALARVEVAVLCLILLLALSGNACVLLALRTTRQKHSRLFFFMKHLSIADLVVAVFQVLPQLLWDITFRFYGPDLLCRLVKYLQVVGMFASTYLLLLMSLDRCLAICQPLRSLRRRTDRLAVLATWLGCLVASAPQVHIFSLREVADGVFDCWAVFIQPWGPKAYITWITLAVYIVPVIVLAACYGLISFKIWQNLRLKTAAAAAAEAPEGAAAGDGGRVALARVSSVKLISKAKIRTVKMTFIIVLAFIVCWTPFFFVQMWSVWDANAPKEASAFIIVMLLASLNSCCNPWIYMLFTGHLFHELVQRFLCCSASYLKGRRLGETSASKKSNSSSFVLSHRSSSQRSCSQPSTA
V1aR counter: counter-screen for oxytocin receptor agonists: human V1a receptor agonists; P37288; CHO-V1R cells, Fluo-8 calcium fluorescence, agonist mode; 0% DMSO, 100% 3 nM vasopressin; activation, % at 3 µM; 320,000 tested, 0.25% active; AID 2797;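 active = activation above the mean activation of all tested compounds plus 3 SD, per screening run, cut at about 20% in these data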;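 note: signal is peak over basal fluorescence ratio across a 100 second FLIPR read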
OXTR potentiate: potentiates the human oxytocin receptor response. P30559. CHO-OTR cells, Fluo-8 calcium fluorescence, potentiator mode; 0% = oxytocin EC15, 100% = EC100. activation, % at 3 µM. 320,000 tested, 0.061% active;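 active = activation above that plate's cutoff, the mean activation of tested compounds plus 3 SD, cut at about 6.6% in these data, passing the limit was not always enough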;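 note: 100% uses oxytocin at 75 nM as the full agonist control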
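Material: CHO-OTR cells, human receptor; compound dosing: single dose, 3.0 µM nominal final compound concentration; schedule: 6 min compound pre-incubation at room temperature, 100 s kinetic read; measured by: kinetic Fluo-8 calcium fluorescence; read-out basis: % activation vs EC15 and EC100 oxytocin; controls: EC15 oxytocin alone as 0%, 75 nM oxytocin as 100%; replicates: singlicate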
zfTRPN1 agonist: zebrafish TRPN1 (NompC) channel agonism; HEK293 zebrafish TRPN1-YFP, Fluo-8 calcium fluorescence; 100% = response to 87 µM carbachol; activation, % at 3 µM; 220,000 tested, 0.18% active;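 active = activation above its plate's cutoff, the mean activation of test wells on that plate plus 3 SD, cut at about 19% in these data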;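 note: 0% = DMSO alone and 100% = 87 µM carbachol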
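Control set: carbachol 87 µM as high control, DMSO as low control; system: HEK293 stable line with zebrafish TRPN1-YFP; read-out: % activation versus carbachol response; detection: intracellular calcium fluorescence with Fluo-8; doses: single test compound dose, 3 µM nominal, 0.3% DMSO; schedule: dye 1 h 37 °C plus 30 min RT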
TRPML3 agonist: agonists of human TRPML3 channel. Q8TDD5. HEK293 TRPML3-YFP, Fluo-8 calcium fluorescence; 100% = the carbachol control signal. activation, % at 3 µM. 220,000 tested, 0.29% active. AID 1448;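 active = activation above its plate's cutoff, the mean activation of the plate's test wells plus 3 SD, cut at about 12% in these data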;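 note: 0% = DMSO only wells and 100% = carbachol wells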
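Test system – HEK293 line with stable expression of human TRPML3-YFP channel · Control set – carbachol 87 µM final as high control (100%), DMSO as low control (0%) · Signal – Fluo-8 calcium dye fluorescence, ex 470-495, em 515-575 nm · Incubation – 1-h 37 °C dye load, 5-s basal, 120-s post-compound reads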
Active calls of the source: *; nt = no result given; + = active, no number.

SMILES	OXTR agonist	V1aR counter	OXTR potentiate	zfTRPN1 agonist	TRPML3 agonist
COc1ccc(CCC(=O)N2CCCc3ccccc32)cc1	-1	-1	-13	nt	nt
CCOC(=O)CSc1nc2c(sc(=S)n2-c2ccccc2OC)c(=O)n1-c1ccccc1OC	-2	1	-10	nt	nt
C#CCOCCOCCOCCNc1nc(N2CCN(C(=O)CCCCCCCCCCNC(=O)[C@H]([C@@H](C)CC)n3cc(CCCCN=C(N)N)nn3)CC2)nc(N2CCN(C(=O)CCCCCCCCCCNC(=O)[C@H](CO)n3cc(CCCCCN)nn3)CC2)n1	-1	6	-19	nt	nt
CC1=Nc2ccccc2/C1=C/c1sc(=N)n(-c2nccs2)c1O	23*	26*	-11	16	8
O=C(Nc1cccc(Cl)c1)Nc1csc([N+](=O)[O-])c1	17	8	-8	19*	12*
O=C(COC(=O)COc1cccc(Br)c1)Nc1ccc(F)cc1F	4	4	-6	nt	nt
CCC1(c2ccc(F)cc2)NC(=O)N(CC(=O)c2cc(C)n(C3CC3)c2C)C1=O (centres undefined)	31*	30*	-22	nt	nt
COc1cccc(OCCNC(=O)c2cccc(OC)c2)c1	0	0	-5	-1	0
CCN1/C(=C/C=C/c2oc3ccc(-c4ccccc4)cc3[n+]2CC)Oc2ccc(-c3ccccc3)cc21	662*	761*	-10	777*	326*
C=CCNC(=S)NNc1nc2c(c(=O)[nH]1)C1(CCCC1)Cc1ccccc1-2	-1	0	-7	-1	0
Oc1c(C=Nc2cccc3cccnc23)sc2ccccc12	48*	65*	-25	12	9
Cc1nc2ccccc2n1CCC(=O)O	1	-1	-4	0	1
Cc1cc(=O)c2cccc(Br)c2[nH]1	1	1	-6	1	1
O=C(COc1ccccc1)Nc1nnc(S(=O)(=O)N2CCCCC2)s1	2	2	-5	nt	nt
COc1ccc(CC(=O)NC(=S)Nc2cccc(C)c2)cc1	26*	27*	-20	nt	nt
COC(=O)c1ccccc1-c1c2ccc(=N)cc-2oc2cc(N)ccc12	+	+	-12	nt	nt
CN(CCC#N)C(=O)COC(=O)C1c2ccccc2Oc2ccccc21	2	1	-2	nt	nt
COc1cccc(-c2c(C(=O)N/N=C/c3cccs3)nnn2-c2nonc2N)c1	21*	28*	-8	nt	nt
CN(C(=O)CC(NC(=O)c1ccccc1Cl)c1ccccc1)c1ccccc1 (centres undefined)	-1	0	-5	nt	nt
O=C(Cc1ccc(Br)cc1)Nc1ncc([N+](=O)[O-])s1	17	13	-19	21*	14*
CCC(C)Oc1nc(C)cc(C)c1S(=O)(=O)c1ccccc1C (centres undefined)	-2	-1	-12	-1	42*
COc1cc(-c2n[nH]c(=S)n2/N=C/c2cccn2C)cc(OC)c1OC	72*	51*	-22	64*	35*
CCOC(=O)C1CN(S(=O)(=O)c2ccccc2)CCN1S(=O)(=O)c1ccccc1 (centres undefined)	-1	0	-6	0	2
N#C/C(=C(/O)C(Cl)(Cl)Cl)c1nc2ccccc2[nH]1	15	13	-8	20*	5
Cc1ccc(NS(=O)(=O)c2ccc(C(=O)NCc3ccccn3)cc2)cc1	25*	31*	-16	nt	nt
SMILES	OXTR agonist	V1aR counter	OXTR potentiate	zfTRPN1 agonist	TRPML3 agonist
COc1cc(/C=C2\SC(=S)N(NC(=O)c3ccc(O)c(OC)c3)C2=O)ccc1O	37*	29*	-26	nt	nt
CC1(C)CC[C@]2(C(=O)O)CC[C@]3(C)C(=CC[C@@H]4[C@@]5(C)CC[C@H](O[C@@H]6O[C@H](C(=O)O)[C@@H](O)[C@H](O[C@@H]7OC[C@H](O)[C@H](O)[C@H]7O)[C@H]6O)C(C)(C)[C@@H]5CC[C@]43C)[C@@H]2C1	56*	108*	-13	nt	nt
CC(=O)CC(C)(C)S(=O)(=O)c1ccc(NC(C)=O)cc1	-1	0	-3	1	1
CCCCCCCCCC[N+](C)(C)CC/C=C1/c2ccccc2Sc2ccc(Cl)cc21	31*	37*	-13	nt	nt
COc1ccc(/C=C2/SC(=S)N(NS(=O)(=O)c3ccccc3)C2=O)cc1	0	3	-6	nt	nt
COc1ccccc1CC(=O)Nc1ccc([N+](=O)[O-])cc1O	15	10	-16	21*	6
Nc1c(C(=O)c2ccccc2)sc2nsc(SCCN3CCCC3)c12	2	1	-3	26*	13*
NC(=O)c1ccccc1NC(=O)c1ccccc1Cl	1	0	0	0	1
O=c1c2cc(F)ccc2sn1-c1ccccc1	18	14	-9	nt	nt
Fc1ccc(NC(=S)NNc2ncc(C(F)(F)F)cc2Cl)c(F)c1	16	15	-26	23*	14*
COc1ccc(C2C(C(=O)O)c3ccccc3C(=O)N2C)cc1Br (centres undefined)	0	0	2	3	1
CN1CCC/C1=C/C=C1\SC(=S)NC1=O	46*	24*	-12	11	10
CN1/C(=C/c2cccc[n+]2CCO)Sc2ccccc21	0	0	-14	nt	nt
Cc1ccc(NS(=O)(=O)c2ccc(C(=O)NC3CCN(Cc4ccccc4)CC3)cc2)cc1	22*	21*	-10	nt	nt
COc1ccc(C(=O)NNC(=S)NC(=O)c2cc(-c3ccccc3)nc3ccccc23)cc1	35*	28*	-21	22*	7
Cc1nn(-c2ccccc2)c(Cl)c1/C=C1\SC(=S)NC1=O	4	3	-5	1	2
COC(=O)C1=C(C(=O)OC)[C@@H]2N(Cc3ccccc3)c3ccccc3[C@@]23C[C@@H](CO)N(C(=O)NC2CCCC2)C3=N1	0	1	4	nt	nt
Cc1ccc(NS(=O)(=O)c2ccc(C(=O)N3CC(C)OC(C)C3)cc2)cc1 (centres undefined)	41*	37*	-17	nt	nt
CCC(C)(C)C1CCC2(CC1)NC(=O)N(CC(=O)N1CCN(S(=O)(=O)c3cc(C)ccc3C)CC1)C2=O (centres undefined)	0	0	-6	nt	nt
O=C(c1ccc([N+](=O)[O-])cc1)N(Cc1ccc(Br)cc1)N1C(=O)CCCC1=O	2	1	-7	47*	95*
COc1cc(/C=C2\SC(=Nc3ccccc3)NC2=O)cc(Cl)c1O	89*	70*	-11	nt	nt
O=C(Nc1ccc(S(=O)(=O)Nc2ccccc2)cc1)c1ccc(CN2CCOCC2)cc1	9	10	-16	20*	7
N#C/C(=N\Nc1ccccc1)C(N)=S	5	8	-12	5	2

High-throughput results: PubChem BioAssay, The Scripps Research Institute Molecular Screening Center
